# Compound activity from PubChem BioAssay.
# This is a sample that favours compounds with a hit; in the whole collection about 2.1% have one here.
# Calpain2 inh = calpain II (pig) inhibition. purified calpain II, fluorogenic peptide substrate, 30 min. inhibition, % at 16 µM. 0.37% of 220,000 active;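 active = inhibition above about 50%, limit read from the data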
# RanGTP-Impb inh = inhibitors of RanGTP-importin-beta interaction, primary screen, biochemical, FRET, CFP-Ran, YFP-importin-beta, homogeneous. 1.1% of 300,000 active. cell-free CFP-Ran/YFP-importin-beta FRET ratio. inhibition, % (concentration not given with the values);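 active = more than half of the replicate wells show a fall in the fluorescence ratio signal beyond about 16%, limit read from the data, passing the limit was not always enough; inconclusive = exactly half of the replicate wells pass the set limit; inactive = fewer than half of replicates pass the limit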;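 note: 0% = DMSO wells and 100% = Ran loaded with GDP instead of GTP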
# Runt-SMMHC FRET = blocks binding of human RUNX1 Runt domain to CBFb-SMMHC. AID 1434. Cerulean-Runt/Venus-CBFb-SMMHC FRET ratio 530/480, 1 h. 0.74% of 220,000 active. inhibition, % at 20 µM;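 active = mean inhibition across duplicate retests at 20 µM reaching about 50%, limit read from the data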;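 note: 0% = DMSO wells and 100% = wells with excess untagged CBFb-SMMHC; inhibitors lower the FRET ratio by blocking Runt binding to CBFb-SMMHC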
# Target sequence (Q01196 whole entry, looked up, the tested form may be a part): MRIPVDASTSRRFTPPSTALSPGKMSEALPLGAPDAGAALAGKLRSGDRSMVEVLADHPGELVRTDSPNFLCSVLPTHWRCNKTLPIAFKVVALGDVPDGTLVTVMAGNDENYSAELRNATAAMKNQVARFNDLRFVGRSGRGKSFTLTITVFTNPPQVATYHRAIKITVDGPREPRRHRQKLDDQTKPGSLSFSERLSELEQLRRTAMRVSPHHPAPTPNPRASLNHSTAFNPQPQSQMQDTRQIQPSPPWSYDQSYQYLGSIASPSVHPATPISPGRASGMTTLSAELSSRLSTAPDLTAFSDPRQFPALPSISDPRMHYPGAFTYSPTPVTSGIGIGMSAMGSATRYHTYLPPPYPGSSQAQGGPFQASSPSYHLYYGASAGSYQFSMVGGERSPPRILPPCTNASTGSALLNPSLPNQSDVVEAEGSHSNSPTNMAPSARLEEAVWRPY
# Target sequence (Q13951 whole entry, looked up, the tested form may be a part): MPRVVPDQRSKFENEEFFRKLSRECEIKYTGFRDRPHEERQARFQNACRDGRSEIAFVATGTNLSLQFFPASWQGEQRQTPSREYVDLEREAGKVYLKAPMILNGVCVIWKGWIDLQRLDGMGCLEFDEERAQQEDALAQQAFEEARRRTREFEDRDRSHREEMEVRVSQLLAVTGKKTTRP
# FAS TE block = blocks the thioesterase domain of human fatty acid synthase; recombinant FAS-TE, OMFH fluorogenic substrate, fluorescence endpoint; inhibition, % at 15 µM; 0.67% of 360,000 active;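 active = compounds whose normalised, plate-corrected inhibition of enzyme fluorescence in the single-dose primary screen is 50% or more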;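 note: 0% = DMSO with enzyme and 100% = substrate without enzyme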
# Runt-CBFb FRET = inhibitors of human RUNX1 Runt domain binding to CBFb; Cerulean-Runt/Venus-CBFb FRET ratio 530/480, 1 h; inhibition, % at 20 µM; 0.46% of 220,000 active; AID 1496;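 active = inhibition over about 50% at 20 µM in the single-dose screen, limit read from the data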;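 note: 0% = DMSO wells and 100% = excess unlabeled CBFb competitor control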
#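 test system = Cerulean-Runt domain fusion protein, energy donor | probe or stimulus = Venus-CBFb binding partner, 100 nM | incubation = two 1 h room-temperature incubations shielded from light | detection = fluorescence energy transfer, 422 nm excitation, 530/480 nm emission | measure = loss of energy transfer signal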
# FAS-TE inh conf = confirmation of human fatty acid synthase thioesterase inhibitors; shares compounds with FAS TE block; recombinant FAS-TE, OMFH fluorogenic substrate, fluorescence; inhibition, % at 15 µM; 45% of 2,300 active; AID 624325;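 active = compounds inhibiting the enzyme by at least 50% at 15 µM in any one of the replicates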;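 note: 0% = enzyme with DMSO only and 100% = wells lacking enzyme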
# The depositor's hits bear a star; u = inconclusive; x = no result shown.
SMILES,Calpain2 inh,RanGTP-Impb inh,Runt-SMMHC FRET,FAS TE block,Runt-CBFb FRET,FAS-TE inh conf
CCCCNc1c(-c2ccc(OC)c(Sc3ccc(OC)cc3)c2)nc2cnccn12,x,x,x,28,x,x
CCc1cccc(NC(=O)CSc2nc3c(c(=O)[nH]2)CCCC3)c1,-3,2,4,x,-3,x
CCOC1=C2CN(S(=O)(=O)c3ccc(C)cc3)[C@H](c3cccc4ccccc34)C[C@H]2C(C#N)(C#N)C(C#N)(C#N)C1,x,x,x,63*,x,30
CCOC(=O)[C@H]1[C@H]2COc3cc(OC)ccc3[C@@H]2N2C(=O)c3ccc(C)cc3NC(=O)[C@@]12C,x,x,x,5,x,x
CCn1cc(C(=O)OCC(=O)NCc2ccccc2Cl)c(=O)c2ccc(C)nc21,17,2,-3,6,-2,x
CC(C)Cn1c(N)c(C(=O)COC(=O)c2cc(-c3ccccc3)nc3ccccc23)c(=O)n(C)c1=O,-102,0,-2,51*,-2,14
COCCNC(=O)[C@@]1(C)C=C[C@@H](Cc2ccccc2)N1C(=O)c1ccccc1,x,u,x,-13,x,x
Cc1cccc(C2=NN(c3ccc(Br)cc3)[C@@H](C(=O)N3CCOC3=O)[C@@H]2c2ccc([N+](=O)[O-])cc2)c1,x,x,x,85*,x,13
Cc1ccc(-c2cc(C(F)F)n3ncc(C(=O)Nc4c(C)nn(Cc5ccccc5Cl)c4C)c3n2)cc1,-9,2,-3,50*,-1,8
CC(=O)Nc1ccc(C(=O)N(C)c2ccccc2)cc1,-4,1,1,-6,2,x
CN(C)S(=O)(=O)c1ccc(N2CCCC2)c(C(=O)Nc2nc3ccc(F)cc3s2)c1,1,2,4,71*,0,22
O=C(NCc1cccc(F)c1)c1cccc2c1C(=O)c1ccc(N3CCOCC3)cc1S2(=O)=O,x,x,x,-6,x,x
COc1ccc(C(=O)OC(C)C(=O)NC(C)CCc2ccccc2)cc1[N+](=O)[O-] (stereo unspecified),x,3,x,59*,x,32*
CCCC(C)C1c2c(c(C)c(C)oc2=O)Oc2c(C)c(C)oc(=O)c21 (stereo unspecified),x,x,x,59*,x,56*
Cc1nnc(SC(C(=O)Nc2ccc(Cl)c([N+](=O)[O-])c2)c2ccccc2)[nH]c1=O (stereo unspecified),12,3,0,52*,-3,53*
CC(=O)NC(=S)Nc1sc2c(c1C#N)CCCCC2,2,4,0,57*,12,59*
Cc1ccc(CN2CC(C(=O)NCC(=O)Nc3c(C)cccc3C)CC2=O)cc1 (stereo unspecified),x,-3,x,-6,x,x
COc1ccc(S(=O)(=O)N2CCCCC2)cc1NC(=O)C1CC(=O)N(Cc2ccco2)C1 (stereo unspecified),x,x,x,-4,x,x
COc1ccc2c(c1)C(=O)N1[C@H]3c4cc(Cl)ccc4OC[C@@H]3[C@H](c3ccccc3)[C@]1(C)C(=O)N2,x,x,x,64*,x,45*
COc1ccccc1NC(=O)COC(=O)c1cc([N+](=O)[O-])ccc1N1CCCC1,x,x,x,70*,x,63*
COc1ccc(S(=O)(=O)N2CCOCC2)cc1C(=O)Nc1ccc(N2CCCCCC2)cc1,x,x,x,62*,x,23
O=C(NCC1CCCO1)c1ccc([N+](=O)[O-])s1 (stereo unspecified),x,-1,x,-4,x,x
CCCCn1c(CCNC(=O)c2cccs2)nc2ccccc21,-5,u,-5,-4,1,x
CCc1cc2c(=O)oc(-c3ccccc3F)nc2s1,x,u,x,75*,x,60*
O=[N+]([O-])c1cc(-c2nnc(Nc3ccccc3)c3ccccc23)ccc1N1CCOCC1,4,5,0,63*,1,15
SMILES,Calpain2 inh,RanGTP-Impb inh,Runt-SMMHC FRET,FAS TE block,Runt-CBFb FRET,FAS-TE inh conf
CN(c1ccccc1)S(=O)(=O)c1ccc(NC(=O)c2nc(S(C)(=O)=O)ncc2Cl)cc1,x,1,x,58*,x,68*
O=C(CCCc1ccccc1)Nc1cccc([N+](=O)[O-])c1,x,2,x,66*,x,60*
CCc1cccc(CC)c1NC(=O)/C(C#N)=C/c1ccccc1C(F)(F)F,-21,-4,-1,54*,-1,61*
CCOC(=O)c1cc(-c2ccccc2)nc2nc(N3CCCCC3)sc12,-291,12,96,8,37,x
Cc1ccccc1N(CC(=O)NC1CCCCC1)C(=O)CCCC(=O)Nc1ccccn1,x,-2,x,-1,x,x
COC(=O)c1cc(C(=O)OCC(=O)c2ccc3c(c2)NC(=O)CO3)cc([N+](=O)[O-])c1,x,x,x,57*,x,53*
C[C@@]12C(=O)N(Cc3ccccc3)CC(=O)N1[C@H]1c3cc(Cl)ccc3OC[C@@H]1[C@@H]2c1ccccc1,x,x,x,26,x,x
COc1cc(/C=N/N(C)c2ccccc2)cc(Cl)c1O,-3,-2,12,73*,13,57*
Cn1c2ccccc2c2nnc(SCc3nnc(-c4ccccc4)o3)nc21,3,-1,x,x,x,x
Cc1cc(NC(=O)CCNS(=O)(=O)c2cc(Br)cnc2N)ccc1Br,35,-2,0,48,0,x
O=C(NCc1cccnc1)c1cc([N+](=O)[O-])ccc1N1CCOCC1,-4,2,-3,-1,1,x
CCOc1ccc(Nc2cc(C)nc(N3CCOCC3)n2)cc1,-3,u,2,-1,0,x
CC(=C1SC(=S)NC1=O)c1ccccc1,x,x,x,-2,x,x
N#C/C(=C\c1cc([N+](=O)[O-])c(N2CCCCC2)cc1N1CCCCC1)c1nn(-c2ccccc2)c(N)c1C#N,-95,7,-8,57*,-3,1
O=C(Nc1cccc(C(F)(F)F)c1)c1cccnc1NCCc1ccccc1,26,-3,-4,53*,-4,31
CCOc1ccc(-c2csc(/C(C#N)=C\c3ccc(O)c([N+](=O)[O-])c3)n2)cc1,39,-10,-30,72*,-12,61*
O=C(NC1CCCCC1)c1cc(S(=O)(=O)N2CCOCC2)c(Cl)cc1Cl,x,u,x,0,x,x
O=c1oc2ccccc2cc1-c1nc2c(s1)CCc1ccccc1-2,-74,4,6,20,30,x
COc1cccc2[nH]c3c(N4CCCCC4)ncnc3c12,-405,6,-7,-4,-1,x
